Assays:
[1] = target: T1, Metabotropic glutamate receptor 5 (Homo sapiens, UniProt P41594); assay: Negative allosteric modulation of human mGluR5 expressed in HEK293 cells assessed as calcium mobilization by FLIPR assay; type: functional, cell-based
Target sequence in this assay (P41594 whole entry): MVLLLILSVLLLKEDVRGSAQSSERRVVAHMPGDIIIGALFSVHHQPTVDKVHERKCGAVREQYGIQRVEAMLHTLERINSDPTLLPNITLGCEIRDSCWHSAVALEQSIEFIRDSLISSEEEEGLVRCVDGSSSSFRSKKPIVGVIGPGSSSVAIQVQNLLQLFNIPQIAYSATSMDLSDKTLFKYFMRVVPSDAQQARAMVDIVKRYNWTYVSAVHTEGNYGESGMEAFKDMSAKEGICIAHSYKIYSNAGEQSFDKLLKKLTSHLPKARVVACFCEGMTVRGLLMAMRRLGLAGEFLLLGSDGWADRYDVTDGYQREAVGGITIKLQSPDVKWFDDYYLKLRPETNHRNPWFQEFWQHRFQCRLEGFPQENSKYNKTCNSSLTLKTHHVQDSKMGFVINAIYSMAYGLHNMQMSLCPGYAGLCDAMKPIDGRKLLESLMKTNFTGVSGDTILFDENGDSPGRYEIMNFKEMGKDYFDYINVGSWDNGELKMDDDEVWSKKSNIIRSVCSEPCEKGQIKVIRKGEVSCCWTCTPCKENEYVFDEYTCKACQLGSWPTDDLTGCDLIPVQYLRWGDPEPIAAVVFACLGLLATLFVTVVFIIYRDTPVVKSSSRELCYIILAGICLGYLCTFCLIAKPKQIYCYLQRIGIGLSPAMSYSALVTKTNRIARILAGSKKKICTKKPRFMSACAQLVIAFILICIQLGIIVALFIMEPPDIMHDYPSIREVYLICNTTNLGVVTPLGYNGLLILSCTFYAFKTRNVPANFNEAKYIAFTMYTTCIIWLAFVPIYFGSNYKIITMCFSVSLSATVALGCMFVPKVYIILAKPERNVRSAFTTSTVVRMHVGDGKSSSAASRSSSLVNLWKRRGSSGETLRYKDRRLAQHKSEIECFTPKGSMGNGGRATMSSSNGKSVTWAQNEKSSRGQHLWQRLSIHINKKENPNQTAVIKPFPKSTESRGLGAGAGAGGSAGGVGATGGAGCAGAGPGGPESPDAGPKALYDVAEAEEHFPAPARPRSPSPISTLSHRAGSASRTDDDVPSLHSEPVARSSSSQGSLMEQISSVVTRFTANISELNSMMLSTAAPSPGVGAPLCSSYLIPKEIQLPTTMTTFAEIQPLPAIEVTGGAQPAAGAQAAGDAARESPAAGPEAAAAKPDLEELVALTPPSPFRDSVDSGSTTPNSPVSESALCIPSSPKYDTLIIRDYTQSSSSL

[2] = Half life in mouse liver microsomes
[3] = Half life in rat liver microsomes
[4] = Half life in human liver microsomes
Mus musculus = assay: Antidepressant activity in ICR mouse assessed as decrease in immobility time at 10 mg/kg, po administered 1 hr before test measured for 4 mins following training for 2 mins by forced swimming test; type: functional; parameters: scale not given: the % may be the effect or the level left
Outline: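 Mouse forced swim test: ICR mice dosed orally 1 h before testing; 2 min training, then immobility duration recorded over 4 min. Activity expressed as % decrease in immobility duration. Mean ± SEM, n = 8; Dunnett's multiple comparisons after one-way ANOVA (p < 0.05).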

[5] = target: T1, Metabotropic glutamate receptor 5; assay: Negative allosteric modulation of human mGluR5 expressed in HEK293 cells assessed as calcium mobilization at 2 uM by FLIPR assay; type: functional, cell-based
Target sequence in this assay (P41594 21-1212 limits assumed): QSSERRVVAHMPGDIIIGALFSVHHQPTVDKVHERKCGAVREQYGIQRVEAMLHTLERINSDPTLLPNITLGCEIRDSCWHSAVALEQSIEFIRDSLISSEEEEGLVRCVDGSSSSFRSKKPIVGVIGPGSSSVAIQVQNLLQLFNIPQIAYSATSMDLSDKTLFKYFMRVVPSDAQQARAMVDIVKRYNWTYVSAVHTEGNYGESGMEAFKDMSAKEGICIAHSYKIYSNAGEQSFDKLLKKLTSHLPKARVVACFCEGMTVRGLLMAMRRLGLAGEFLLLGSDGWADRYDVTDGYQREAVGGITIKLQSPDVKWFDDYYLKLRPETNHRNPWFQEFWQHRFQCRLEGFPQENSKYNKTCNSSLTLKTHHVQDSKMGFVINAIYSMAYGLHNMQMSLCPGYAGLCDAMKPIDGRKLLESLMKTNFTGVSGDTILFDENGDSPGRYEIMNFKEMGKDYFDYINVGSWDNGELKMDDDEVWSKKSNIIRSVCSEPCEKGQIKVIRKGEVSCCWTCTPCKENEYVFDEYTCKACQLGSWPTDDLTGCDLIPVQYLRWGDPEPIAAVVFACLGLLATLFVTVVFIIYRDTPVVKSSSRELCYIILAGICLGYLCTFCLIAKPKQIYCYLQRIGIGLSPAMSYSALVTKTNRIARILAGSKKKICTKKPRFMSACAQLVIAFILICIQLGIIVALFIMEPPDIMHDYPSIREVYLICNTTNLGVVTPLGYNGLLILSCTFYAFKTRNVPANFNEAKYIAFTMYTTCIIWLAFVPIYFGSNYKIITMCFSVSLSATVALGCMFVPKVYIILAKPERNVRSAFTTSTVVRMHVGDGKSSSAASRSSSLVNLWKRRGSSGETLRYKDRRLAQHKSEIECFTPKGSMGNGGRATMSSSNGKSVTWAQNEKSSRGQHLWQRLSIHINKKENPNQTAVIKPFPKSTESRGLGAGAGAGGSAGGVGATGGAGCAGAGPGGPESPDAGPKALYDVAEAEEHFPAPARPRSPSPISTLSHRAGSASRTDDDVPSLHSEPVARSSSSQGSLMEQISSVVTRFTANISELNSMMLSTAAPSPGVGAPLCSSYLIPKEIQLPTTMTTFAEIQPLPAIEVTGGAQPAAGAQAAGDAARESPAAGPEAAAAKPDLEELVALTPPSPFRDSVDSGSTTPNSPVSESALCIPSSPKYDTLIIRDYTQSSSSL

[6] = target: T1, Metabotropic glutamate receptor 5; assay: Negative allosteric modulation of human mGluR5 expressed in HEK293 cells assessed as calcium mobilization at 1 uM by FLIPR assay; type: functional, cell-based
Target sequence in this assay (P41594 21-1212 limits assumed): as above

SMILES	IC50 [1] [nM]	half-life ([2]; microsomes) [h]	half-life ([3]; microsomes) [h]	half-life ([4]; microsomes) [h]	half-life ([2]; liver microsomes) [h]	half-life ([3]; liver microsomes) [h]	half-life ([4]; liver microsomes) [h]	Activity (Mus musculus) [%]	further results
Cc1cccc(NC(=O)c2nn(C)c(OCC3CCCCC3)c2C)n1	1300	–	–	–	–	–	–	–	–
Cc1cccc(NC(=O)c2nn(C)c(-c3ccncc3)c2C)n1	71	0.133	0.617	0.7	–	–	–	–	–
Cc1cccc(NC(=O)c2nc(C)n(-c3ccc(Cl)cc3)c2C)n1	17.1	1.35	0.983	0.9	–	–	–	–	–
Cc1ccnc(NC(=O)c2nn(C)c(-c3ccc(F)cc3)c2C)c1	82.3	0.167	1.98	1.52	–	–	–	–	–
Cc1cccc(NC(=O)c2nc(C)n(-c3ccc(F)c(Cl)c3)c2C)n1	14.5	1.17	1.45	1.27	–	–	–	–	–
Cc1cccc(NC(=O)c2nc(C)n(-c3ccc(Cl)c(Cl)c3)c2C)n1	5.8	–	–	–	1.55	2.23	2.03	85.2	–
Cc1ccc(NC(=O)c2nn(C)c(-c3ccc(F)cc3)c2C)nc1	90.8	–	–	–	0.217	1.12	0.433	–	–
Cc1nc(C#Cc2cccnc2)cs1	–	–	–	–	–	–	–	14	–
Cc1cccc(NC(=O)c2nc(C)n(-c3ccc(F)cc3)c2C)n1	13	0.3	1.77	0.733	–	–	–	52.1	–
Cc1c(C(=O)Nc2ccnc(F)c2)nn(C)c1-c1ccc(F)cc1	41.6	–	–	–	> 5	1.9	> 5	15.5	–
Cc1cccc(NC(=O)c2nn(C)c(OC3CCNCC3)c2C)n1	–	–	–	–	–	–	–	–	inhibition [5]: 5.6%
Cc1cccc(NC(=O)c2nn(C)c(-c3ccc(F)c(F)c3)c2C)n1	4.3	0.7	2.48	0.767	–	–	–	58.8	–
Cc1cccc(NC(=O)c2nn(C)c(OC3CCOCC3)c2C)n1	–	–	–	–	–	–	–	–	inhibition [6]: 11.6%
Cc1cccc(NC(=O)c2nn(C)c(-c3ccc(F)cc3F)c2C)n1	3.7	–	–	–	0.633	1.27	1.12	25.7	–
Cc1cccc(NC(=O)c2nn(C)c3ccccc23)n1	> 1000	–	–	–	–	–	–	–	–
Cc1cccc(NC(=O)c2nn(C)c(-c3ccc(C(F)(F)F)cc3)c2C)n1	38	–	–	–	3.23	> 5	> 5	18.5	–
Cc1cccc(NC(=O)c2nn(C)c(-c3cc(F)cc(F)c3)c2C)n1	5.3	–	–	–	0.3	1.07	0.533	–	–
Cc1cccc(NC(=O)c2nn(C)c(OC3CCN(C)CC3)c2C)n1	–	–	–	–	–	–	–	–	inhibition [6]: -7.7%
Cc1ccc(-c2c(C)c(C(=O)Nc3cccc(C)n3)nn2C)cc1	5.3	–	–	–	–	–	–	30.8	–
Cc1c(C(=O)Nc2ccc(F)cn2)nn(C)c1-c1ccc(F)cc1	10.3	0.65	> 5	> 5	–	–	–	36.8	–
O=C(Nc1cc(Cl)ccc1O)c1noc2c1CCC2	373	–	–	–	–	–	–	–	–
Cc1nc(C(=O)Nc2ccc(F)cn2)c(C)n1-c1ccc(F)cc1	88.3	0.533	1.83	> 5	–	–	–	–	–
Cc1cccc(NC(=O)c2nn(C)c(C3CCCCC3)c2C)n1	25	–	–	–	0.467	0.133	1.38	–	–
Cc1csc(NC(=O)c2nn(C)c(-c3ccc(F)cc3)c2C)n1	16.4	0.75	1.02	2.03	–	–	–	32.8	–
Cc1cccc(NC(=O)c2nn(C)c3c2CCCC3)n1	27	–	–	–	–	–	–	–	–
Cc1nc(NC(=O)c2nc(C)n(-c3ccc(F)cc3)c2C)ccc1F	139	–	–	–	1.43	0.733	1	–	–

SMILES	IC50 [1] [nM]	half-life ([2]; microsomes) [h]	half-life ([3]; microsomes) [h]	half-life ([4]; microsomes) [h]	half-life ([2]; liver microsomes) [h]	half-life ([3]; liver microsomes) [h]	half-life ([4]; liver microsomes) [h]	Activity (Mus musculus) [%]	further results
Cc1c(C(=O)Nc2ccnc(Cl)n2)nn(C)c1-c1ccc(F)cc1	7.1	–	–	–	> 5	> 5	> 5	31.2	–
O=C(Nc1cccc(Cl)c1)c1noc2c1CCC2	63	–	–	–	–	–	–	–	–
Cc1c(C(=O)Nc2ccnc(Cl)c2)nn(C)c1-c1ccc(F)cc1	56.3	> 5	2.68	> 5	–	–	–	39.1	–
Cc1cccc(NC(=O)c2nn(C)c(OC3CCCCC3)c2C)n1	92	–	–	–	–	–	–	–	–
COc1ccc(-n2c(C)nc(C(=O)Nc3cccc(C)n3)c2C)cc1	147	–	–	–	–	–	–	–	–
Cc1nc(C(=O)Nc2cccc(F)n2)c(C)n1-c1ccc(F)cc1	24.2	–	–	–	0.617	1.13	1.6	–	–
Cc1c(C(=O)Nc2ccncc2)nn(C)c1-c1ccc(F)cc1	301	–	–	–	–	–	–	–	–
Cc1cccc(NC(=O)c2nn(C)c(-c3ccc(N(C)C)cc3)c2C)n1	645	–	–	–	–	–	–	–	–
CCc1c(C(=O)Nc2cccc(C)n2)nn(C)c1-c1ccccc1	27	–	–	–	–	–	–	–	–
Cc1c(C(=O)Nc2cccc(C(F)(F)F)n2)nn(C)c1-c1ccc(F)cc1	130	–	–	–	1.63	0.967	4.48	–	–
COc1ccc(-c2c(C)c(C(=O)Nc3cccc(C)n3)nn2C)cc1	17	–	–	–	1.18	1.58	> 5	14.4	–
Cc1cccc(NC(=O)c2nn(C)c(OCc3ccc(F)cc3)c2C)n1	911	–	–	–	–	–	–	–	–
Cc1cccc(NC(=O)c2nn(C)c(-c3ccc(Cl)cc3)c2C)n1	3.8	–	–	–	–	–	–	51.4	–
Cc1c(C(=O)Nc2cccc(Cl)n2)nn(C)c1-c1ccc(F)cc1	16.4	–	–	–	1.93	1.8	1.92	12.6	–
Cc1cccc(NC(=O)c2nn(C)c(-c3cccc(Cl)c3)c2C)n1	4.7	0.533	0.917	2	–	–	–	–	–
Cc1nc(C(=O)Nc2cccc(C#N)n2)c(C)n1-c1ccc(F)cc1	77	–	–	–	–	–	–	–	–
Cc1nc(NC(=O)c2nn(C)c(-c3ccc(F)cc3)c2C)ccc1F	28	1.65	2.77	3.55	–	–	–	–	–
Cc1cccc(NC(=O)c2nn(C)c(-c3ccc(Cl)c(Cl)c3)c2C)n1	2.3	–	–	–	3.25	2.47	1.78	45.8	–
Cc1nc(C(=O)Nc2ccnc(Cl)c2)c(C)n1-c1ccc(F)cc1	62	5	1.57	3.75	–	–	–	–	–
Cc1c(C(=O)Nc2cc(Cl)ccn2)nn(C)c1-c1ccc(F)cc1	195	0.4	2.38	2.1	–	–	–	–	–
Cc1cccc(NC(=O)c2nc(C)n(-c3ccc(C(F)(F)F)cc3)c2C)n1	46.2	> 5	> 5	> 5	–	–	–	–	–
Cc1nc(C(=O)Nc2cccc(C(F)(F)F)n2)c(C)n1-c1ccc(F)cc1	173	–	–	–	2.63	1.2	3.27	–	–
Cc1cnc(NC(=O)c2nn(C)c(-c3ccc(F)cc3)c2C)s1	2700	–	–	–	–	–	–	–	–
Cc1cc(NC(=O)c2nn(C)c(-c3ccc(F)cc3)c2C)ccn1	94.5	1.4	1.27	1.28	–	–	–	–	–
Cc1c(C(=O)Nc2ccc(Cl)cn2)nn(C)c1-c1ccc(F)cc1	184	–	–	–	0.267	3.65	> 5	–	–
Cc1cccc(NC(=O)c2c3c(nn2C)CCCC3)n1	> 1000	–	–	–	–	–	–	–	–
